pEC50, pIC50: −log10 of the molar value.
Legend:
MT4 = assay: Inhibition of cytopathic effect of HIV-1 in MT-4 cells; format: functional, cell-based; details: Homo sapiens
[1] = target: Human immunodeficiency virus type 1 protease (Human immunodeficiency virus 1, UniProt Q72874); assay: Inhibitory activity against HIV-1 protease.
Method in brief: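 IC50 against HIV-1 proteinase, from duplicate determinations at each inhibitor concentration, with mean values used for analysis. Results were standardized against a control run in every assay.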

SMILES	pEC50 (MT4)	pIC50 [1]
CC1(C)S[C@H]([C@H](NC(=O)Cc2ccccc2)C(=O)NCc2ccccc2)N[C@H]1C(=O)N[C@H](Cc1ccccc1)[C@H](O)CC(=O)N[C@H](CO)c1ccccc1	4.97	6.77
C[C@H](Cc1ccccc1)NC(=O)[C@@H]1N[C@@H]([C@H](NC(=O)Cc2ccccc2)C(=O)NCc2ccccc2)SC1(C)C		< 3.74
CC1(C)S[C@H]([C@H](NC(=O)Cc2ccccc2)C(=O)NCc2ccccc2)N[C@H]1C(=O)N[C@H](Cc1ccccc1)[C@H](O)CC(=O)NCCc1ncc[nH]1		6.52
CC1(C)S[C@H]([C@H](NC(=O)Cc2ccccc2)C(=O)NCc2ccccc2)N[C@H]1C(=O)N[C@H](Cc1ccccc1)[C@H](O)CC(N)=O	< 4.00	7.09
CC1(C)S[C@H]([C@H](NC(=O)Cc2ccccc2)C(=O)NCc2ccccc2)N[C@H]1C(=O)N[C@@H](CO)Cc1ccccc1		6.82
CC1(C)S[C@H]([C@H](NC(=O)Cc2ccccc2)C(=O)NCc2ccccc2)N[C@H]1C(=O)N[C@H](Cc1ccccc1)[C@H](O)CC(=O)N[C@@H](CO)Cc1ccccc1	< 4.00	6.77
C[C@H](CO)NC(=O)[C@@H]1N[C@@H]([C@H](NC(=O)Cc2ccccc2)C(=O)NCc2ccccc2)SC1(C)C		< 4.70
C[C@@H](Cc1ccccc1)NC(=O)[C@@H]1N[C@@H]([C@H](NC(=O)Cc2ccccc2)C(=O)NCc2ccccc2)SC1(C)C		< 3.74
CC1(C)S[C@H]([C@H](NC(=O)Cc2ccccc2)C(=O)NCc2ccccc2)N[C@H]1C(=O)NCCCNC(=O)[C@@H]1N[C@@H]([C@H](NC(=O)Cc2ccccc2)C(=O)NCc2ccccc2)SC1(C)C		6.27
CC1(C)S[C@H]([C@H](NC(=O)Cc2ccccc2)C(=O)NCc2ccccc2)N[C@H]1C(=O)N[C@H](Cc1ccccc1)[C@@H](O)CC(N)=O		5.72
CC1(C)S[C@H]([C@H](NC(=O)Cc2ccccc2)C(=O)NCc2ccccc2)N[C@H]1C(=O)N[C@H](Cc1ccccc1)[C@H](O)CC(=O)NCC(O)CO (some centres not stated)	4.40	7.02
CCCCC(CO)NC(=O)[C@@H]1N[C@@H]([C@H](NC(=O)Cc2ccccc2)C(=O)NCc2ccccc2)SC1(C)C (some centres not stated) [listing 1 of 2 here]		< 5.34
CC1(C)S[C@H]([C@H](NC(=O)Cc2ccccc2)C(=O)NCc2ccccc2)N[C@H]1C(N)=O		< 3.64
CC1(C)S[C@H]([C@H](NC(=O)Cc2ccccc2)C(=O)NCc2ccccc2)N[C@H]1C(=O)N[C@H](CO)Cc1ccccc1		< 3.77
CC1(C)S[C@H]([C@H](NC(=O)Cc2ccccc2)C(=O)NCc2ccccc2)N[C@H]1C(=O)N[C@@H](CO)CCc1ccccc1		4.60
CC1(C)S[C@H]([C@H](NC(=O)Cc2ccccc2)C(=O)NCc2ccccc2)N[C@H]1C(=O)N[C@H](Cc1ccccc1)[C@H](O)CC(=O)N[C@H](CO)Cc1ccccc1	< 4.00	6.66

SMILES	pEC50 (MT4)	pIC50 [1]
CC1(C)S[C@H]([C@H](NC(=O)Cc2ccccc2)C(=O)NCc2ccccc2)N[C@H]1C(=O)N[C@H](Cc1ccccc1)[C@H](O)CC(=O)N[C@@H](CO)c1ccccc1	< 4.00	6.72
CC(C)CNC(=O)C[C@H](O)[C@@H](Cc1ccccc1)NC(=O)[C@@H]1N[C@@H]([C@H](NC(=O)Cc2ccccc2)C(=O)NCc2ccccc2)SC1(C)C		5.55
CCC(C)C(CO)NC(=O)[C@@H]1N[C@@H]([C@H](NC(=O)Cc2ccccc2)C(=O)NCc2ccccc2)SC1(C)C (some centres not stated)		< 6.27
CC1(C)S[C@H]([C@H](NC(=O)Cc2ccccc2)C(=O)NCc2ccccc2)N[C@H]1C(=O)N[C@H](CO)CCc1ccccc1		4.59
CC1(C)S[C@H]([C@H](NC(=O)Cc2ccccc2)C(=O)NCc2ccccc2)N[C@H]1C(=O)NCCO		3.74
CC1(C)S[C@H]([C@H](NC(=O)Cc2ccccc2)C(=O)NCc2ccccc2)N[C@H]1C(=O)N[C@H](Cc1ccccc1)[C@H](O)CC(=O)NCCO		5.96
CC1(C)S[C@H]([C@H](NC(=O)Cc2ccccc2)C(=O)NCc2ccccc2)N[C@H]1C(=O)N[C@H](Cc1ccccc1)[C@H](O)CC(=O)NCc1ccccc1	5.33	8.34
CCCCC(CO)NC(=O)[C@@H]1N[C@@H]([C@H](NC(=O)Cc2ccccc2)C(=O)NCc2ccccc2)SC1(C)C (some centres not stated) [listing 2 of 2 here]		6.60
CC(C)C[C@H](CO)NC(=O)[C@@H]1N[C@@H]([C@H](NC(=O)Cc2ccccc2)C(=O)NCc2ccccc2)SC1(C)C		< 5.34
CC1(C)S[C@H]([C@H](NC(=O)Cc2ccccc2)C(=O)NCc2ccccc2)N[C@H]1C(=O)N[C@H](Cc1ccccc1)[C@@H](O)CC(=O)NCc1ccccc1		5.54
CC1(C)S[C@H]([C@H](NC(=O)Cc2ccccc2)C(=O)NCc2ccccc2)N[C@H]1C(=O)N[C@H](Cc1ccccc1)[C@H](O)CC(=O)NCCCO	5.24	7.27
CC1(C)S[C@H]([C@H](NC(=O)Cc2ccccc2)C(=O)NCc2ccccc2)N[C@H]1C(=O)N[C@H](Cc1ccccc1)C(O)CNC(=O)Cc1ccccc1 (some centres not stated)	< 4.00	7.28
CC(C)[C@H](CO)NC(=O)[C@@H]1N[C@@H]([C@H](NC(=O)Cc2ccccc2)C(=O)NCc2ccccc2)SC1(C)C		< 5.33
CC(C)CNC(=O)C[C@@H](O)[C@@H](Cc1ccccc1)NC(=O)[C@@H]1N[C@@H]([C@H](NC(=O)Cc2ccccc2)C(=O)NCc2ccccc2)SC1(C)C	< 3.82	7.16
CC1(C)S[C@H]([C@H](NC(=O)Cc2ccccc2)C(=O)NCc2ccccc2)N[C@H]1C(=O)NCC(O)CNC(=O)[C@@H]1N[C@@H]([C@H](NC(=O)Cc2ccccc2)C(=O)NCc2ccccc2)SC1(C)C	5.59	8.30
